Screens deposited in PubChem by several laboratories.
Mdm2-MdmX inh – inhibitors of human Mdm2/MdmX interaction; O15151+Q00987; 330,000 compounds, 3% hits; SaOS-2 split-luciferase Mdm2/MdmX complementation, luminescence; AID 485346; inhibition, % at 8 µM;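 active = inhibition of at least 50% at 8 µM in the primary screen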
Target sequence (O15151 whole entry, looked up): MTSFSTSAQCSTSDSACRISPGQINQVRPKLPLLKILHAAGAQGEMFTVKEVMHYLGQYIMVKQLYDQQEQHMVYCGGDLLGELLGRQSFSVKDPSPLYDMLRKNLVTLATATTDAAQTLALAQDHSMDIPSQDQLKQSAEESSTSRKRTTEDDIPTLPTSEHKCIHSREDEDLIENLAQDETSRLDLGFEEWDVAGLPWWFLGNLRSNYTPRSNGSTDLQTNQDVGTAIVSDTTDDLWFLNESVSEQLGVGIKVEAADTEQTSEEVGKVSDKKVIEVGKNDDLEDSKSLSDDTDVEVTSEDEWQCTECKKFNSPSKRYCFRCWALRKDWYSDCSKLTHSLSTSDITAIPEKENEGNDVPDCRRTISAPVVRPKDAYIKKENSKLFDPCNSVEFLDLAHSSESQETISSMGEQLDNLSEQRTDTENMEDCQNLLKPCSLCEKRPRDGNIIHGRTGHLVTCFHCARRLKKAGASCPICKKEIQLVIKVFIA
Target sequence (Q00987 whole entry, looked up): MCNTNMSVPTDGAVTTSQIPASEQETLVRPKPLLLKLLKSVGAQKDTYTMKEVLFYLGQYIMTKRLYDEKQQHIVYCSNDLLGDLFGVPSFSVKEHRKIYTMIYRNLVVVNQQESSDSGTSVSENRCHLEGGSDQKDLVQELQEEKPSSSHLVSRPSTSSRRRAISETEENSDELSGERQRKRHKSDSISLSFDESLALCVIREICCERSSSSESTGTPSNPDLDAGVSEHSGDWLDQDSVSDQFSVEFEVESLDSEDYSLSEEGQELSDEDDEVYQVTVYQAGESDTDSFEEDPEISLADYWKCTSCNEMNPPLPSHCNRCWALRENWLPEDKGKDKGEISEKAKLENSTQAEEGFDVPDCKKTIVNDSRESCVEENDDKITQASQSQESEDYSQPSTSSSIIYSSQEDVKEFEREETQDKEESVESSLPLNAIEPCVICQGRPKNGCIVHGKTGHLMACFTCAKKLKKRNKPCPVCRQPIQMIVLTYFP
Beta apoptosis – blocks beta cell apoptosis; INS-1E cytokine-induced death, ATP luminescence, 48 h; percent of positive-control rescue, neutral wells zero; protection from apoptosis, % (no concentration beside the values); 300,000 compounds, 0.8% hits; AID 435005;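 active = Every replicate reaches about 75%, or at least half do and their mean reaches it too, limit read from the data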;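 also: 0% = cytokine-treated negative control wells and 100% = positive control rescue; higher means more ATP so stronger rescue from cytokine killing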
CSC inhib – cancer stem cell inhibition | cancer stem cell-like cells viability, luminescence | inhibition, % at 7.5 µM | 300,000 compounds, 1.1% hits | AID 2717; in the data active = inhibition above about 75%; tested in HMLE shEcad cells
Lmaj promast – inhibitors of Leishmania major promastigote growth. Leishmania major promastigotes, resazurin fluorescence viability. inhibition, % at 10 µM. 200,000 compounds, 9% hits; in the data active = inhibition above about 50%;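 also: promastigotes grown with compound for 44 hours at 28 °C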
T cruzi inh – T. cruzi replication inhibition | AID 1885 | 300,000 compounds, 1.4% hits | inhibition, % (test concentration not listed) | T. cruzi beta-gal in NIH3T3, luminescence, 90 h;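 active = mean inhibition across valid replicates above about 55%, limit read from the data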;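 also: signal also drops with host cell toxicity which is not excluded here; 0% = plate median of DMSO wells and 100% = zero luminescence signal; higher percent means less beta-gal luminescence so fewer parasites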
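Test system: β-gal T. cruzi (Tulahuen C4) inside NIH/3T3 cells / Quantity: 5,000 cells/well / Measured by: luminescence from GalScreen with 0.05% NP40, read after 60 min / Medium: DMEM plus 2% FBS / Measure: parasite load inhibition, % / Reagent: Tulahuen C4 trypomastigotes, 5000/well / Schedule: co-culture of at least 90 h after 3 h attachment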
SKKanGAS inh – SKKanGAS growth inhibition; S. pyogenes SKKanGAS, kanamycin growth, BacTiter-Glo, 6 h; inhibition, % at 7.5 µM; 300,000 compounds, 1.3% hits;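 active = mean replicate score, as percent of positive control median, at least 50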;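 also: strain carries kanamycin resistance gene driven by streptokinase promoter and grows in 40 µg/ml kanamycin; loss of luminescence reflects streptokinase promoter inhibition or plain growth inhibition; 0% = median of DMSO wells and 100% = positive control at its reference dose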
Starred values were filed as active, the others as inactive; / = no result given. This is a sample that favours compounds with a hit; in the whole collection about 9.4% have one here.

SMILES	Mdm2-MdmX inh	Beta apoptosis	CSC inhib	Lmaj promast	T cruzi inh	SKKanGAS inh
CCNC(=O)NC(=O)c1csc([N+](=O)[O-])c1	-2	-4	-10	/	59*	-2
O=C(NCc1ccco1)c1ccc(Cl)c(S(=O)(=O)N2CCOCC2)c1	10	3	3	1	-6	5
Cc1ccc(-n2ccnc(SCC(=O)NC3CCCCC3)c2=O)cc1F	-22	-20	16	/	-13	-6
Cn1c(NCc2ccccc2Cl)nc2ccccc21	-93	2	-4	/	-27	5
COc1cc2c(cc1OC)-c1nnc(-c3ccco3)n1C1(CCCC1)C2	16	7	-1	58*	18	1
O=c1cc(-c2ccccc2Cl)oc2ccc([N+](=O)[O-])c(O)c12	15	1	37	-2	-22	87*
O=C(Nc1nccs1)c1ccc(COc2ccccc2Cl)o1	7	-2	81*	3	-9	0
O=C(CN(CCc1ccccc1)S(=O)(=O)c1ccc(Br)cc1)N/N=C/c1ccc2c(c1)OCO2	12	-3	-7	-4	11	5
O=C(c1ccc(C(F)(F)F)cc1)C1CCCN(Cc2cccn2-c2ncccn2)C1 (stereo not given)	7	-3	2	71*	-3	2
COc1cccc(-c2cc(C(=O)Nc3c(C)nn(Cc4ccccc4C)c3C)no2)c1	20	18	-3	52*	-1	1
O=C(CN1CCN(c2ccccc2)CC1)Nc1cccc([N+](=O)[O-])c1	-7	/	8	-8	-14	-2
COc1ccc(S(=O)(=O)N2CCC(C(N)=O)CC2)cc1C(=O)N1CCCCCC1	12	0	1	/	7	4
O=C(CCCOc1ccc(Cl)cc1Cl)NCCCn1ccnc1	27	5	32	66*	2	-8
CCN(CC)S(=O)(=O)c1ccc(Cl)c(C(=O)Nc2ccc(Cl)cc2[N+](=O)[O-])c1	44	100*	7	85*	-9	6
CC1=C(C(=O)Nc2ccc([N+](=O)[O-])cc2)C(c2cccc(C(F)(F)F)c2)NC(=S)N1c1ccccc1 (stereo not given)	-4	6	33	38	57*	50*
Cc1cc(C)cc(NC(=O)CSc2nc(N)c(NC(=O)c3ccc(Br)o3)c(=O)[nH]2)c1	-22	-9	-5	/	-7	1
CCNC(=O)C(=O)NCC1OCCCN1S(=O)(=O)c1cccs1 (stereo not given)	-11	6	12	-6	-2	-1
Cc1c(NC(=O)/C=C/c2ccc(S(=O)(=O)N3CCOCC3)cc2)c(=O)n(-c2ccccc2)n1C	6	-3	/	-6	6	-4
O=C(CSc1nnc(-c2ccco2)c(-c2ccco2)n1)Nc1ccccc1	-17	-9	-8	75*	-6	-4
Cn1cccc1/C=N/NC(=O)c1cc(-c2cccs2)nc2ccccc12	49	10	/	56*	-19	5
Cc1nn(Cc2ccc(Cl)cc2)c(C)c1NC(=O)C(c1ccccc1)c1ccccc1	-6	-1	-1	99*	18	7
Cc1c(Nc2nc3ccccc3nc2N2CCN(c3ccccc3)CC2)c(=O)n(-c2ccccc2)n1C	9	1	-1	53*	15	8
CCN(CC)CCOc1cccc(C(C)C)c1	4	-7	/	83*	5	-4
CCOC(=O)C(C)Oc1cccc2c(=O)n(CC(=O)Nc3ccc4c(c3)OCCO4)ccc12 (stereo not given)	48	12	-20	-9	1	-1
CCS(=O)(=O)CCSc1nc2ccccc2o1	11	-1	-18	-2	4	2
SMILES	Mdm2-MdmX inh	Beta apoptosis	CSC inhib	Lmaj promast	T cruzi inh	SKKanGAS inh
COC(=O)C1CSC(c2ccc(Cl)cc2)N1C(=O)c1ccccc1 (stereo not given)	28	-4	-14	4	0	-7
O=C(CSc1ccccc1F)NCC(c1cccs1)N1CCOCC1 (stereo not given)	-6	-4	-10	/	/	/
CC(CNC(=O)c1ccccc1[N+](=O)[O-])NC(=O)c1ccccc1[N+](=O)[O-] (stereo not given)	13	-2	-9	/	-20	3
O=C(COc1ncnc2cc([N+](=O)[O-])ccc12)NCCc1ccc(Cl)cc1	21	1	-1	34	56*	2
CN1CCCN(Cc2ccc(Cl)cc2Cl)CC1	12	-3	25	98*	40	18
O=C(N/N=C\c1ccc(F)cc1)c1ccc(Cn2cc(Br)c([N+](=O)[O-])n2)o1	-4	0	68	21	61*	3
Cc1cc(C(=O)Nc2ccccc2Cl)n(-c2ccccc2)n1	-24	1	-2	/	5	-2
COc1ccc(-c2csc(NC(=O)c3ccccc3F)c2C(=O)O)cc1	-2	-3	-19	/	-1	16
COc1ccc(CN(CCC(c2ccccc2)C2CCOC(C)(C)C2)C(C)=O)cc1 (stereo not given)	20	2	3	83*	3	1
Cc1cccc(C(=O)NCCc2ccc(S(N)(=O)=O)cc2)c1[N+](=O)[O-]	-11	-10	4	87*	-11	-11
O=C(N/N=C/c1ccc(-c2ccc(Br)cc2)o1)c1ccc2c(c1)OCO2	-15	4	8	29	74*	2
COc1ccc(/C=N/NC(=O)c2cccc([N+](=O)[O-])c2)cc1OS(=O)(=O)c1ccccc1	25	-4	-2	28	12	-2
COc1cc(/C=C(\C#N)c2nc3ccc(C)cc3[nH]2)c([N+](=O)[O-])cc1OC	-4	10	-3	98*	20	10
O=S(=O)(Nc1ccc(-n2cnnn2)cc1)c1cccs1	-39	-5	-18	/	/	/
Cc1cc(C)c(-c2csc(NC(=O)c3cc([N+](=O)[O-])ccc3N3CCOCC3)n2)c(C)c1	35	7	-4	79*	66*	14
c1ccc2c(c1)nnn1c3ccccc3nc21	-129	13	13	14	10	14
CCN1C(=O)c2cccc3c(NC(=O)c4ccccc4)ccc1c23	36	-4	-7	91*	-17	-12
Cc1ccc(NC(=O)CSc2nnc3ccc(-c4ccncc4)nn23)cc1	11	/	/	/	2	-4
Cc1ccc(C)c(COc2coc(CN3CCN(C(=O)c4ccco4)CC3)cc2=O)c1	13	/	-5	/	-5	-10
COc1cccc(-c2c(C(=O)N/N=C/c3ccoc3)nnn2-c2nonc2N)c1	26	2	-15	/	6	1
CN(CC1CCCO1)S(=O)(=O)c1ccc(C(=O)NCc2ccccc2)cc1 (stereo not given)	18	1	-4	-3	-29	-9
COc1ccc(-c2noc(C3CCCN(C(=O)c4ccccc4OC)C3)n2)cc1OC (stereo not given)	6	2	3	11	5	-6
O=C(/C=C/c1ccco1)Oc1cccc2cccnc12	-5	/	22	/	-29	0
O=c1cc(-c2ccccc2)nc2c(-c3ccccc3)c(C(F)(F)F)[nH]n12	17	/	90*	/	-7	56*
